ChEMBL document CHEMBL1122440, “2'-O-nitro-1-beta-D-arabinofuranosylcytosine. A new derivative of 1-beta-D-arabinofuranosylcytosine that resists enzymatic deamination and has antileukemic activity” (J Med Chem, 1983)

Columns and labels:
CCRF-CEM/ara-C = assay: Cytotoxicity against CCRF-CEM/ara-C human leukemic lymphoblastoid cell lines; type: functional, cell-based
Outline: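 Ara-C-resistant subline of CCRF-CEM human leukemic lymphoblasts, deficient in deoxycytidine kinase activity. Growth inhibition measured in culture.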

CCRF-CEM = assay: Cytotoxicity against CCRF-CEM human leukemic lymphoblastoid cell lines; type: functional, cell-based
L1210 [1] = assay: Antileukemic activity against L1210 leukemia cells in female B6D2F1/J mice at 156 mg/kg dose (post inoculation life span, days); type: functional, Mus musculus
Outline: (§1)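 Female B6D2F1/J mice (about 20 g) inoculated ip on day 0 with ascites fluid containing 10^6 L1210 cells. Starting 24 h later, hydrochloride salt given ip daily for 7 consecutive days in water (neutralized with 1 N NaOH when necessary), 0.01 mL/g body weight. Five mice per dose. Life span reported as mean ± 1 SD. Increased life span calculated as (T/C - 1) × 100 against untreated controls.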

L1210 [2] = assay: Antileukemic activity against L1210 leukemia cells in female B6D2F1/J mice at 208 mg/kg dose (post inoculation life span, days); type: functional, Mus musculus; outline: as §1
L1210 [3] = assay: Antileukemic activity against L1210 leukemia cells in female B6D2F1/J mice at 34 mg/kg dose (post inoculation life span, days); type: functional, Mus musculus; outline: as §1
L1210 [4] = assay: Antileukemic activity against L1210 leukemia cells in female B6D2F1/J mice at 93 mg/kg dose (post inoculation life span, days); type: functional, Mus musculus; outline: as §1
L1210 [5] = assay: Antileukemic activity against L1210 leukemia cells in female B6D2F1/J mice at 34 mg/kg dose(Mean increased life span, calculated as (T/C-1)X100); type: functional, Mus musculus; outline: as §1
MOLT-4 = assay: Cytotoxicity against MOLT-4 human leukemic lymphoblastoid cell lines; type: functional, cell-based
L1210 [6] = assay: Antileukemic activity against L1210 leukemia cells in female B6D2F1/J mice at 156 mg/kg dose(Mean increased life span, calculated as (T/C-1)X100); type: functional, Mus musculus; outline: as §1
L1210 [7] = assay: Antileukemic activity against L1210 leukemia cells in female B6D2F1/J mice at 56 mg/kg dose(Mean increased life span, calculated as (T/C-1)[…]); type: functional, Mus musculus; outline: as §1
L1210 [8] = assay: Antileukemic activity against L1210 leukemia cells in female B6D2F1/J mice at 93 mg/kg dose(Mean increased life span, calculated as (T/C-1)X100); type: functional, Mus musculus; outline: as §1
RPMI 6410 = assay: Cytotoxicity against RPMI-6410 human leukemic lymphoblastoid cell lines; type: functional, cell-based
L1210 [9] = assay: Antileukemic activity against L1210 leukemia cells in female B6D2F1/J mice at 208 mg/kg dose(Mean increased life span, calculated as […]; type: functional, Mus musculus; outline: as §1
L1210 [10] = assay: Antileukemic activity against L1210 leukemia cells in female B6D2F1/J mice at 56 mg/kg dose (post inoculation life span, days); type: functional, Mus musculus; outline: as §1
L1210 [11] = assay: Antileukemic activity against L1210 leukemia cells in female B6D2F1/J mice at 208 mg/kg dose(Mean increased life span, calculated as (T/C-1)X100); type: functional, Mus musculus; outline: as §1
L1210 [12] = assay: Antileukemic activity against L1210 leukemia cells in female B6D2F1/J mice at 56 mg/kg dose(Mean increased life span, calculated as (T/C-1)X100); type: functional, Mus musculus; outline: as §1

Structure (SMILES)	IC50 (CCRF-CEM/ara-C)	IC50 (CCRF-CEM)	Life span (L1210 [1])	Life span (L1210 [2])	Life span (L1210 [3])	Life span (L1210 [4])	Mean increased life span (L1210 [5])	IC50 (MOLT-4)	Mean increased life span (L1210 [6])	Mean increased life span (L1210 [7])	Mean increased life span (L1210 [8])	IC50 (RPMI 6410)	Mean increased life span (L1210 [9])	Life span (L1210 [10])	Mean increased life span (L1210 [11])	Mean increased life span (L1210 [12])
Nc1ccn([C@@H]2O[C@H](CO)[C@@H](O)[C@@H]2O[N+](=O)[O-])c(=O)n1	1000 µM	600 nM	13.8 days	16.6 days	7.4 days	10.8 days	17%	400 nM	118%	64%	71%	6 µM	162%	10.4 days		
Nc1ccn([C@@H]2O[C@H](CO)[C@@H](O)[C@@H]2O)c(=O)n1 [CYTARABINE]	100 µM	20 nM	16.25 days	16.6 days	12.8 days	14 days	102%	10 nM	157%		128%	0.06 µM		13 days	162%	105%
